From publication PMC6982535 (Science (New York, N.Y.), 2019)

Experiments:
Type in all cases: cell-based
THIK-2 = target: T1, THIK-2 (Homo sapiens, UniProt Q9HB15); assay: Extended screening of K2P channels with BL-1249: THIK-2; settings: result in words
T1 sequence (Q9HB15 1-430): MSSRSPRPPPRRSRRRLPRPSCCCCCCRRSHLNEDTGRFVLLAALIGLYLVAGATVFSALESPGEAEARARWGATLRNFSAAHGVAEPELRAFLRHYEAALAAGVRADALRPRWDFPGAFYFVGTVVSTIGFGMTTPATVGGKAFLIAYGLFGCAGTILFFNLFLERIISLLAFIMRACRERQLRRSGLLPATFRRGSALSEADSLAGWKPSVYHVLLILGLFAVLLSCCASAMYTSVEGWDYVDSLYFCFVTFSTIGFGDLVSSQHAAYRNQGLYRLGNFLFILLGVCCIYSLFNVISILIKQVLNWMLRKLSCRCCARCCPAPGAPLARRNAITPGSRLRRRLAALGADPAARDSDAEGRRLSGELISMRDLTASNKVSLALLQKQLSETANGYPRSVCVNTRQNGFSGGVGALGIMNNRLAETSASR

Kv1.1 = Kv1.1 (Homo sapiens, UniProt Q09470); assay: BL-1249 on helix bundle-crossing gated channel Kv1.1; settings: result in words
Kv1.5 = Kv1.5 (Homo sapiens, UniProt P22460); assay: BL-1249 on helix bundle-crossing gated channel Kv1.5; settings: result in words
CNG channels = assay: BL-1249 on CNG channels; settings: result in words
Kv3.1 = target: T2, Kv3.1 (Homo sapiens, UniProt P48547); assay: BL-1249 on helix bundle-crossing gated channel Kv3.1; settings: result in words
T2 sequence (P48547 1-511): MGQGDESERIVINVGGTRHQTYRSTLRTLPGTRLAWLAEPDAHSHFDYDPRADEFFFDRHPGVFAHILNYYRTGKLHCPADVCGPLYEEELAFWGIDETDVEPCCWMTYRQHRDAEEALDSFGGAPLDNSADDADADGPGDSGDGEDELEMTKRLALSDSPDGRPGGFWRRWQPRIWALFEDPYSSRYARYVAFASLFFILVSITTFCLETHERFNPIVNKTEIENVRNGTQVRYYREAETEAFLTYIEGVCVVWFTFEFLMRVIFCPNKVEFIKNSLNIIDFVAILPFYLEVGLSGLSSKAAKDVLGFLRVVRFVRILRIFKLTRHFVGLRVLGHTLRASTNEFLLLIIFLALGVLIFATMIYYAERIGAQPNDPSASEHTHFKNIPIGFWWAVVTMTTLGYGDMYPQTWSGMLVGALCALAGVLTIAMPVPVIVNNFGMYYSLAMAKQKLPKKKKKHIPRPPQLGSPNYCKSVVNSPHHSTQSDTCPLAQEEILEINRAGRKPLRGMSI

TREK-1 = target: T3, TREK-1 (Homo sapiens, UniProt O95069); assay: TREK-1 channel currents in inside-out patches; settings: inside-out patches; result in words
T3 sequence (O95069 1-426): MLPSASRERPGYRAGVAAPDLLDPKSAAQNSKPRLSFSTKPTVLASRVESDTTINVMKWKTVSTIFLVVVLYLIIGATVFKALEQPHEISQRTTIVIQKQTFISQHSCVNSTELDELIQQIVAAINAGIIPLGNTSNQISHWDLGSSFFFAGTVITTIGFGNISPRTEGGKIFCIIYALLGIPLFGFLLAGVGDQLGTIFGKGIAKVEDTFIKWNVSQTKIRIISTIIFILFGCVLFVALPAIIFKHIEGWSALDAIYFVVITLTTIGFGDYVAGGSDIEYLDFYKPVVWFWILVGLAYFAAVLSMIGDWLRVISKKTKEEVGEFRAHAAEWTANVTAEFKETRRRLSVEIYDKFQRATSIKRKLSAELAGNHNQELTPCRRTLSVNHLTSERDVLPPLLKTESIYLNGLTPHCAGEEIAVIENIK
Outline: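 TREK-1 currents were recorded in inside-out patches from Xenopus oocytes and evoked by voltage ramps. Currents were read at +40 mV. Concentration-response curves were obtained with and without 5 μM THexA (tetrahexylammonium). THexA inhibition of basal current was quantified separately. n ≥ 8.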

TALK-2 = target: T4, TALK-2 (Homo sapiens, UniProt Q96T54); assay: TALK-2 currents in inside-out patches; settings: result in words
T4 sequence (Q96T54 1-332): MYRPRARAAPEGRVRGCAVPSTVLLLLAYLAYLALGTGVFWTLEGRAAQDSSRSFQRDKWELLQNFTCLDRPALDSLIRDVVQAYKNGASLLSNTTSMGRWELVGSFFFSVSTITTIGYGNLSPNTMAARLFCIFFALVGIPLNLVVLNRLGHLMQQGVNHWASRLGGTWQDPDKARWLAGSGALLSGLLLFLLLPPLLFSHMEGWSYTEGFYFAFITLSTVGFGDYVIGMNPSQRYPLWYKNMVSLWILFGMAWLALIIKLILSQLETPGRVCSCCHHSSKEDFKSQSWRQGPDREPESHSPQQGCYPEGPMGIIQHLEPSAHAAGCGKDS
Outline: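 TALK-2 currents were recorded in inside-out patches from Xenopus oocytes. Fold activation was measured with 50 μM test compound or 1 mM 2-APB, applied at several intracellular pH values.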

THIK-1 = target: T5, THIK-1 (Homo sapiens, UniProt Q9HB14); assay: Extended screening of K2P channels with BL-1249: THIK-1; settings: result in words
T5 sequence (Q9HB14 1-408): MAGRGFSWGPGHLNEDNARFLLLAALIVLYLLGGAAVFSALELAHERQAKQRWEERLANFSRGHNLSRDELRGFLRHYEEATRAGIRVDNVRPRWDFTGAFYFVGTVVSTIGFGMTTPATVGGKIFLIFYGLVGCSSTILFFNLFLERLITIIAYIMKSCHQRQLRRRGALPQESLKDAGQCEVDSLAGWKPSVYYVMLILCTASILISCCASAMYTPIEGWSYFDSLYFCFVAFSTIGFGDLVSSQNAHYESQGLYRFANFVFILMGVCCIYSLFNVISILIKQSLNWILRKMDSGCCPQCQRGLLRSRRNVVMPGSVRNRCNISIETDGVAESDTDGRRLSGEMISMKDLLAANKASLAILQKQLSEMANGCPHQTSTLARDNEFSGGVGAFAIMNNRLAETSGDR

Chain of Kv1.1 (Q09470 whole entry): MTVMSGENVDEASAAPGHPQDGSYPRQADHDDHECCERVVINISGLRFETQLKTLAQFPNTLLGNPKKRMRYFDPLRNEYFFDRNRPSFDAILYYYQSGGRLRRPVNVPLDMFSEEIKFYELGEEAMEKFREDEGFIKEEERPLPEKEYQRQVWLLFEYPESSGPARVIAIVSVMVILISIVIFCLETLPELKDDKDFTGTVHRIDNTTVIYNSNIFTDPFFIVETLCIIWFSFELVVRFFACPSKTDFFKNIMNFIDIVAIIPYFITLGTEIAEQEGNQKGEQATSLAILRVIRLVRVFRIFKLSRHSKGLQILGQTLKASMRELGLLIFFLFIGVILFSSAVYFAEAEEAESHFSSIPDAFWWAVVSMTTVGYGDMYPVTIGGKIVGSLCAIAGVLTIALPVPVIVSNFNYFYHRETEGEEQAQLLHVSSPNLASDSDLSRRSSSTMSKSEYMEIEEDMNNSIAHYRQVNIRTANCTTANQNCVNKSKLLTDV
Chain of Kv1.5 (P22460 whole entry): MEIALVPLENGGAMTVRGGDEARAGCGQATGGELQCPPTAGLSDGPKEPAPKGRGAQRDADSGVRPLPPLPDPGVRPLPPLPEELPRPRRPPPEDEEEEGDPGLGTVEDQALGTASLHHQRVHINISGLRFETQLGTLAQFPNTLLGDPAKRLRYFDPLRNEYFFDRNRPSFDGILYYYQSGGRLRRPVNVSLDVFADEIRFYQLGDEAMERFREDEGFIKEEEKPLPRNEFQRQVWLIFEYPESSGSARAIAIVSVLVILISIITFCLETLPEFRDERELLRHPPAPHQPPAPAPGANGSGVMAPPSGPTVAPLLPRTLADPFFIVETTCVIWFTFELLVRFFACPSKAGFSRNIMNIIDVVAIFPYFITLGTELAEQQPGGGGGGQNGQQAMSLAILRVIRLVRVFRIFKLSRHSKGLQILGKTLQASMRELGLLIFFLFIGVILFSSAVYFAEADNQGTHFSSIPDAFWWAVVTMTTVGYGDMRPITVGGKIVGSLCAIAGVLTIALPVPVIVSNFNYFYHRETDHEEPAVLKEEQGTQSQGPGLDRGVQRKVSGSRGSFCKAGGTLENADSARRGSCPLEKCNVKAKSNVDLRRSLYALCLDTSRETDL

activation of THIK-2 (THIK-2): potent activation | activation of Kv1.1 (Kv1.1): not activated | activation of Kv1.5 (Kv1.5): not activated | activation of Kv3.1 (Kv3.1): not activated | opening / activation of TREK-1 channels (TREK-1): equal efficiency in opening | activation of TALK-2 (TALK-2; extended screening): potent activation | pH dependence of TALK-2 activation (TALK-2; lowering pHi to 5, 50 μM BL-1249 or 1 mM 2-APB): potency dropped strongly | activation of THIK-1 (THIK-1): potent activation
SMILES: c1ccc(-c2nn[nH]n2)c(Nc2cccc3c2CCCC3)c1 [BL-1249]
activation of CNG channels (CNG channels): not activated
